For series [1], the system named is Plasmodium falciparum. The series can be described thus: ST_JUDE: Plasmodium falciparum 3D7 EC50 (uM) as measured by SYBR green dye. In kind it is functional, organism-based.
The subject of series [2] is Plasmodium falciparum. Put plainly: ST_JUDE: Plasmodium falciparum K1 EC50 (uM) as measured by SYBR green dye. In kind it is functional, organism-based.
For series [3], the system named is Plasmodium falciparum. Put plainly: ST_JUDE: Cytotoxicity against Plasmodium falciparum 3D7. Type of series: functional, organism-based. The method, boiled down:
(§1)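 Asexual P. falciparum grown in human erythrocytes, exposed to compounds for 72 h, and growth read as the DNA quantity in treated versus control cultures. Dose-response run at 12 concentrations from 10 μM to 5 nM.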

Series [4] deals with Plasmodium falciparum. Put plainly: ST_JUDE: Cytotoxicity against Plasmodium falciparum K1. Type of series: functional, organism-based. In a few lines:
as §1

The test system of series [5] is Plasmodium falciparum. The series can be described thus: ST_JUDE: Cytotoxicity against Plasmodium falciparum V1/S. Type of series: functional, organism-based.
Another series relates to Toxoplasma gondii. The series can be described thus: ST_JUDE: Growth inhibition of to Toxoplasma gondii, in human U-2OS cells, as measured by luciferase. As to conditions: RH, U2OS. In kind it is functional, organism-based. In a few lines: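 T. gondii parasites engineered to express luciferase; drug sensitivity read by luminescence.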
A further series concerns Trypanosoma brucei. Put plainly: ST_JUDE: Cytotoxicity using luciferase to measure ATP as an indicator of the viability of Trypanosoma brucei. In kind it is functional, organism-based.
The test system of a further series is Leishmania major. The series can be described thus: ST_JUDE: Cytotoxicity using Alamar Blue to measure viability of Leishmania major. Type of series: functional, organism-based. The method, boiled down: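 L. major promastigotes; drug susceptibility read with Alamar Blue.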
(Resazurin is reduced to fluorescent resorufin, in cell work by metabolically active cells.)

Series [6] is described as follows: ST_JUDE: Cytotoxicity using luciferase to measure ATP as an indicator of the viability of human foreskin fibroblast cells (BJ). In kind it is toxicity, cell-based.
Series [7] is described as follows: ST_JUDE: Cytotoxicity using luciferase to measure ATP as an indicator of the viability of human epithelial hepatocellular carcinoma cells (HepG2). In kind it is toxicity, cell-based.
A short description of series [8]: ST_JUDE: Cytotoxicity using luciferase to measure ATP as an indicator of the viability of human epithelial embryonic kidney cells (HEK293). Type of series: toxicity, cell-based.
A short description of series [9]: ST_JUDE: Cytotoxicity using luciferase to measure ATP as an indicator of the viability of human Burkitt''s lymphoma lymphoblast cells (Raji). Type of series: toxicity, cell-based.
Series [10] deals with Plasmodium falciparum. The series can be described thus: ST_JUDE: Cytotoxicity against Plasmodium falciparum Dd2. Type of series: functional, organism-based.
The subject of series [11] is Plasmodium falciparum. Put plainly: ST_JUDE: Cytotoxicity against Plasmodium falciparum W2. In kind it is functional, organism-based.
The test system of series [12] is Plasmodium falciparum. Put plainly: ST_JUDE: Cytotoxicity against Plasmodium falciparum SB-A6. In kind it is functional, organism-based.
The subject of series [13] is Plasmodium falciparum. Put plainly: ST_JUDE: Cytotoxicity against Plasmodium falciparum D10 transfected with yeast DHOD. In kind it is functional, organism-based.

Structures are written as SMILES.

Drawing on ChEMBL document CHEMBL1154198, “Chemical genetics of Plasmodium falciparum” (Nature, 2010), this text covers EC50 for five compounds.

As to `O=C(Nc1cccc(Cl)c1N1CCOCC1)C(Cl)(Cl)Cl`, the EC50 (usually the concentration that produces a half-maximal response) with Plasmodium falciparum [1] was 8600 nM; with Plasmodium falciparum [2] it was 2980 nM; in the series on Plasmodium falciparum [3], 1540 nM; with Plasmodium falciparum [4], 1400 nM; in the series with Plasmodium falciparum [5], 1080 nM; in the series with Toxoplasma gondii it was greater than 16600 nM. The EC50 in the series on Trypanosoma brucei was greater than 29000 nM; in the series with Leishmania major, greater than 12900 nM; in [6], greater than 30200 nM; in [7], greater than 30200 nM; in series [8], greater than 30200 nM; in [9] it was greater than 30200 nM. In addition, the EC50 in the series with Plasmodium falciparum [10] was 2470 nM; with Plasmodium falciparum [11] it was greater than 7760 nM; with Plasmodium falciparum [12], 2790 nM; in the series with Plasmodium falciparum [13], 3380 nM.

`CSc1ccc2ccccc2[n+]1C`: the EC50 with Plasmodium falciparum [1] was 1590 nM; in the series with Plasmodium falciparum [2], 893 nM; with Plasmodium falciparum [3], 590 nM; in the series with Plasmodium falciparum [4], 588 nM; with Plasmodium falciparum [5] it was 1830 nM; in the series with Toxoplasma gondii, greater than 20300 nM. Also, the concentration giving a half-maximal response (EC50) was greater than 35600 nM with Trypanosoma brucei; greater than 15900 nM with Leishmania major; greater than 37100 nM in [6]; greater than 37100 nM in series [7]; greater than 37100 nM in series [8]; greater than 37100 nM in series [9]. Further, the EC50 came out at 1530 nM in the series with Plasmodium falciparum [10], 3210 nM with Plasmodium falciparum [11], 1200 nM in the series with Plasmodium falciparum [12] and 1110 nM in the series on Plasmodium falciparum [13].

For the compound `O=S(=O)(c1ccc(Cl)cc1)N1CCN(C(=S)NCc2ccco2)CC1`, the EC50 in the series on Plasmodium falciparum [1] is 1510 nM; with Plasmodium falciparum [2], 1270 nM; with Plasmodium falciparum [3], 864 nM; in the series on Plasmodium falciparum [4], 1150 nM; with Plasmodium falciparum [5], 2400 nM; in the series with Toxoplasma gondii, greater than 16500 nM. Further, the EC50 in the series with Trypanosoma brucei was 24900 nM; in the series on Leishmania major, greater than 12900 nM; in series [6], greater than 30100 nM; in [7], greater than 30100 nM; in [8], greater than 30100 nM; in series [9] it was greater than 30100 nM. For the same compound, the EC50 in the series with Plasmodium falciparum [10] stood at 849 nM; in the series with Plasmodium falciparum [11], 820 nM; with Plasmodium falciparum [12], 4460 nM; in the series with Plasmodium falciparum [13], 3490 nM.

`Cc1ccc(C2CC(C(F)(F)F)n3nc(C(=O)N4CCN(C(c5ccccc5)c5ccccc5)CC4)cc3N2)cc1` (stereo not given): the concentration giving a half-maximal response (EC50) in the series on Plasmodium falciparum [1] was 668 nM; with Plasmodium falciparum [2], 10400 nM; in the series on Plasmodium falciparum [3] it was 1120 nM; in the series on Plasmodium falciparum [4] it was greater than 11000 nM; with Plasmodium falciparum [5], greater than 11000 nM; in the series with Toxoplasma gondii, greater than 23400 nM. In addition, the EC50 was 5410 nM in the series on Trypanosoma brucei; greater than 18300 nM in the series on Leishmania major; greater than 42700 nM in series [6]; greater than 42700 nM in series [7]; greater than 42700 nM in [8]; greater than 42700 nM in series [9]. The EC50 in the series on Plasmodium falciparum [10] is 1370 nM; with Plasmodium falciparum [11], greater than 11000 nM; with Plasmodium falciparum [12], 448 nM; in the series with Plasmodium falciparum [13] it was greater than 11000 nM.

In the case of `Cc1ccc2c(c1)N(C)/C(=C/c1sc3ccccc3[n+]1CCO)S2`, the EC50 was 1580 nM in the series on Plasmodium falciparum [1]; 440 nM with Plasmodium falciparum [2]; 320 nM with Plasmodium falciparum [3]; 420 nM in the series with Plasmodium falciparum [4]; 546 nM in the series on Plasmodium falciparum [5]; greater than 10600 nM with Toxoplasma gondii. For the same compound, the EC50 in the series on Trypanosoma brucei was 6040 nM; with Leishmania major, greater than 8280 nM; in [6] it was greater than 19300 nM; in series [7], greater than 19300 nM; in [8] it was greater than 19300 nM; in series [9], 2100 nM. Also, the EC50 in the series with Plasmodium falciparum [10] came to 341 nM; in the series with Plasmodium falciparum [11], 432 nM; in the series with Plasmodium falciparum [12], 514 nM; in the series on Plasmodium falciparum [13], 362 nM.
